# Assay outcomes (PubChem BioAssay)
# Compounds with a hit are over-represented: about 3.3% of the library has one in this group of screens.
# CendR NRP1 mod – modulators of CendR peptide binding to NRP-1, primary screen, biochemical, fluorescence polarization, uHTS | hit rate 0.85% among 360,000 | Neuropilin-1 (Homo sapiens), O14786 | FAM-RPARPAR peptide binding to NRP-1 | inhibition, % at 25 µM;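 active means inhibition or corrected inhibition above about 18%, plus a signal ratio from 0.5 to 1.5, limit read from the data, passing the limit was not always enough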
# Target sequence (O14786 whole entry, looked up): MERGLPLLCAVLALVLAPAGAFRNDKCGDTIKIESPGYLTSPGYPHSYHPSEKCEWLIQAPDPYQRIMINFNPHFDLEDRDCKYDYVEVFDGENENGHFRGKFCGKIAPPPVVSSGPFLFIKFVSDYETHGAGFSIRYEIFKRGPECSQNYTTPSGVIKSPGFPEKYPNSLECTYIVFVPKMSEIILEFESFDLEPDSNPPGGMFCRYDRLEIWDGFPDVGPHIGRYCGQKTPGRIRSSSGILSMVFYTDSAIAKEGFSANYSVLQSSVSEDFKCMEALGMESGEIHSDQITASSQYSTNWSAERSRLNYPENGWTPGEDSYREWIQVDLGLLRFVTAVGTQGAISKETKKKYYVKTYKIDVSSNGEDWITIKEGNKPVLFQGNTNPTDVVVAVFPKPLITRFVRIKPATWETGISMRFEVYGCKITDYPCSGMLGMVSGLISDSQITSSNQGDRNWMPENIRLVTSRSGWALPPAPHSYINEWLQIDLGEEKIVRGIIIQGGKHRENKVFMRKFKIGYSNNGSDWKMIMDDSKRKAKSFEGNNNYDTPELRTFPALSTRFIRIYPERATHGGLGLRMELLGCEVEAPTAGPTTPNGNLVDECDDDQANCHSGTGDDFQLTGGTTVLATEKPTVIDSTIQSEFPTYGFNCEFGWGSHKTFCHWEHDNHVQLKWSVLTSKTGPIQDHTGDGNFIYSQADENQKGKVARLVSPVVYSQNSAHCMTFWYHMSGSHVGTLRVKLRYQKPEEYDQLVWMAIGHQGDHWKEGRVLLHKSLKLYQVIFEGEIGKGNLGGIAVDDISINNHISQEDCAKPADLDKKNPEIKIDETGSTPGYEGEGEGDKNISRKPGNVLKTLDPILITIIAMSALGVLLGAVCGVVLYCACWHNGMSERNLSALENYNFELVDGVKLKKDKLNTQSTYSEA
# Lipid droplet – inhibitors of hepatocyte lipid droplet formation, primary screen, imaging, high-throughput imaging, BODIPY stain. AML12 mouse hepatocytes, oleate lipid droplets. inhibition, % at 6.5 µM. hit rate 0.4% among 240,000. AID 1656, 2009;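 active means lipid droplet intensity inhibited by at least 50%, with more than 500 cells counted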
#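 Assay system: AML12 hepatocytes (mouse) / Also added: 100 µM oleic acid challenge / Times: overnight treatment with compound plus oleate / Detection: high-content imaging of BODIPY-stained droplets and DAPI nuclei / Evaluation: % inhibition of lipid droplet signal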
# M18AAP inhibitor – PfM18AAP inhibitors, malaria aminopeptidase, primary screen, biochemical, QFRET, recombinant enzyme; M18 aspartyl aminopeptidase (Plasmodium falciparum 3D7); hit rate 1.2% among 290,000; H-Glu-NHMec fluorogenic cleavage; inhibition, % at 7.35 µM; AID 1822, 2009;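 active means inhibition above the campaign mean inhibition over all tested compounds plus 3 SD, cut at about 28% in these data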;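 further: 0% = plate median of test compound wells and 100% = 2 mM ZnCl2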
# HTR2A ag – mouse Htr2a agonists via beta-arrestin recruitment, primary screen, cell-based, luminescence; CHO-K1 mHTR2A beta-arrestin complementation; percent of 30 µM serotonin response; activation, % at 7.6 µM; 5-hydroxytryptamine receptor 2A (Mus musculus), P35363; hit rate 0.66% among 360,000; AID 624169, 2012;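 active means activation above a run cutoff, the mean activation of all tested compounds plus 3 SD, cut at about 14% in these data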;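 further: 0% = plate median of compound wells and 100% = 30 µM serotonin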
# sPLA2-III inh – human group III sPLA2 inhibitors, primary screen, biochemical, QFRET, BODIPY PC-A2 liposome substrate. QFRET BODIPY PC-A2 liposome hydrolysis, fluorescence. inhibition, % at 12.2 µM. hit rate 0.56% among 370,000. AID 743126, 2013;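 active means inhibition above mean plus 3 SD of compounds lying within the high and low control bounds, cut at about 19% in these data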;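 further: 0% = median of test compound wells and 100% = no enzyme DMSO wells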
# Arr AP2 block – inhibitors of beta-arrestin/AP2 binding, primary screen, biochemical, GPCR trafficking, flow cytometry | beta-arrestin 1 C-terminal peptide binding to AP2 beta2-adaptin appendage (human) | FITC-arrestin peptide / GST-AP2 beads; AP2 beta2 appendage carries R879A mutation | inhibition, % at 10 µM | hit rate 0.31% among 340,000;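 active means inhibition above a set limit, near 3 SD of compounds lacking own fluorescence, cut at about 54% in these data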;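 further: plate controls were DMSO wells for no effect and 5 µM unlabelled arrestin peptide for full effect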
#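 test system = AP2 appendage R879A on GSH beads | buffer or medium = PBS plus Tween 20 (0.05%) and BSA (0.1%) | incubation = 12 min plus 1 h, RT | detection = bead flow cytometry, FITC channel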
# Lipid drop inh – hepatocyte lipid droplet accumulation inhibitors, confirmation, imaging, AML12 mouse hepatocytes, single concentration, high-content | shares compounds with Lipid droplet | BODIPY lipid droplet imaging; droplets induced with 100 µM oleic acid | inhibition, % at 5.2 µM | hit rate 65% among 870;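 active means inhibition of lipid droplet metric at least 50%, with more than 300 cells in each of four replicates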;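 further: plate controls were DMSO with oleic acid for no effect and 5 µM Triacsin-C for full effect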
# AML12 tox img – AML12 hepatocyte cytotoxicity, counter-screen for hepatic lipid droplet formation project, imaging, DAPI nuclear morphology imaging; AID 463200, 2010; z-score at 5 µM; hit rate 3% among 870; shares compounds with Lipid droplet; AML12 mouse hepatocytes; hits give high values; cells fed 100 µM oleate overnight; in the data active means z-score above about 6.3;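 further: compound exposure lasted overnight at 37 °C before fixation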
# AML12 tox conf – AML12 hepatocyte cytotoxicity, confirmation, cytotoxicity control for hepatic lipid droplet formation project, cell-based, single concentration | shares compounds with Lipid droplet | AML12 mouse hepatocyte viability, ATP luminescence; cells loaded with 100 µM oleic acid | cytotoxicity, % at 50 µM | 530 tested, under 10 active;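 active means cytotoxicity above 50% in each of four replicates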;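 further: compound exposure lasted overnight at 37 °C before the ATP read; 0% = DMSO-treated cells and 100% = wells with no cells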
# An asterisk follows results filed as active; . = no result given.
SMILES,CendR NRP1 mod,Lipid droplet,M18AAP inhibitor,HTR2A ag,sPLA2-III inh,Arr AP2 block,Lipid drop inh,AML12 tox img,AML12 tox conf
CCCCN1CN2CCc3ccccc3C2CS1(=O)=O (stereo not given),.,.,.,.,8,.,.,.,.
O=C(/C=C/c1ccccc1Cl)OCC(=O)N1CCCC1,11,.,.,0,-3,-11,.,.,.
CC(=O)c1ccc(C2CC(OCCF)=CC(=O)O2)cc1 (stereo not given),0,.,.,-3,1,.,.,.,.
CCCC(=O)N1N=C(c2ccccc2)CC1c1cn(C)c2ccccc12 (stereo not given),-17,-35,-1,2,-21,1,.,.,.
CCOC(=O)c1ccc(NC(=O)CCOc2ccc(C)cc2)cc1,-5,66*,3,1,-5,2,90*,-0.81,6
COc1ccc(Br)cc1CNC(=O)CCCc1cn(C)c2ccccc12,-8,70*,-4,-1,-32,11,94*,-0.28,.
COc1ccc(-c2cc(-c3ccccc3)c(C#N)c(SCC(=O)O)n2)cc1,-15,.,.,8,-6,31,.,.,.
CCOC(=O)c1ccc(S(=O)(=O)NCC(c2ccc(N(C)C)cc2)c2c[nH]c3ccccc23)cc1 (stereo not given),-20,96*,-3,1,-33,31,108*,0.39,14
CCOc1ccc(CCNC(=O)COC(=O)c2cc(OC)c(OC)c(OC)c2)cc1OCC,.,75*,2,.,2,.,109*,-0.53,11
CCOc1ccc(CCNC(=O)CCNS(=O)(=O)c2ccc(Br)cc2)cc1OCC,2,75*,-6,-6,-7,15,98*,-0.36,15
Cc1ccc(OCCNC(=O)c2ccccc2F)cc1,-3,-2,-9,-1,9,3,.,.,.
CCOc1ccc(C(=O)OCC(=O)Nc2ccc(SC(F)F)cc2)cc1OCC,-6,51*,0,1,0,33,72*,-0.6,.
COC(=O)C[C@@H]1CC[C@@H]2[C@@H](COc3ccc(NS(=O)(=O)c4ccc(F)cc4)cc3C(=O)N2C)O1,.,.,.,.,5,.,.,.,.
COc1cccc(N=Nc2ccc3ccccc3c2O)c1,-4,75*,-8,1,8,34,70,-0.23,61*
COc1ccc(C(=O)COc2ccc(F)cc2)c(O)c1,-1,-1,2,-1,-43,52,.,.,.
Nc1cc(Nc2ccccc2)c2nonc2c1[N+](=O)[O-],-85,101*,-6,-6,0,-7,110*,0.69,3
Cc1ccc(NC(=O)CSc2nc3ccccc3nc2N2CCCC2)cc1,-6,70*,0,-1,3,13,104*,0.86,4
C=C(C)C(=O)N1CC2(CC(c3cccc(NC(=O)/C=C\C=C/C)c3)=NO2)C[C@H]1C(N)=O (stereo not given in full),-23,54*,.,13,0,9,34,-0.38,.
C=C(C)Cn1c(N2CCC(Cc3ccccc3)CC2)nc2c1c(=O)[nH]c(=O)n2C,2,64*,-6,3,-3,26,107*,-0.55,-2
COc1ccc(CC(=O)Nn2c(-c3ccccc3)nc3ccccc3c2=O)cc1,7,56*,2,0,-6,8,91*,-0.43,.
COc1ccccc1NS(=O)(=O)c1ccc(NC(=O)c2ccccn2)cc1,-6,.,.,1,-12,7,.,.,.
Cn1c(NCCN2CCCC2)nc2cc(-c3ccsc3)sc2c1=O,14,.,.,-2,-9,.,.,.,.
C[C@H]1CN([C@@H](C)CO)C(=O)CCCn2nncc2CO[C@H]1CN(C)S(=O)(=O)c1ccc(Oc2ccccc2)nc1,4,.,.,7,-4,.,.,.,.
Cc1noc(C)c1COC(=O)c1csc2c1CCC(C)C2 (stereo not given),-7,.,.,0,6,-5,.,.,.
CCOc1ccc(N(CC(=O)Nc2c(C)n(C)n(-c3ccccc3)c2=O)S(=O)(=O)c2cccs2)cc1,.,.,.,.,-4,.,.,.,.
SMILES,CendR NRP1 mod,Lipid droplet,M18AAP inhibitor,HTR2A ag,sPLA2-III inh,Arr AP2 block,Lipid drop inh,AML12 tox img,AML12 tox conf
Cc1cc(-n2cnnn2)cc(C)c1S(=O)(=O)NCCOc1ccccc1,5,61*,-2,5,-3,-2,-1,-0.31,.
COC(=O)/C(=C/c1ccc2c(c1)c1ccccc1n2C)NC(=O)c1ccccc1,-2,83*,-6,2,-12,4,80*,0.53,-3
CCc1nc2ccccc2c(C(=O)OCC(=O)NCc2ccc3c(c2)OCO3)c1C,-4,79*,-10,-4,1,14,92*,0.21,13
CCOc1cc(Br)c(CC(=O)NC2CCCCCC2)cc1OCC,14,116*,2,13,-2,-1,108*,0.016,9
Cc1ccccc1N/C(=N/S(=O)(=O)c1ccccc1)c1ccc(F)cc1,-5,54*,-12,4,4,-5,-10,0.38,.
COCCn1c(SCC(=O)Nc2ccccc2F)nc2c([nH]c3ccccc32)c1=O,-5,-12,1,0,0,-10,.,.,.
CCOc1ccc(CCNC(=O)CCc2nnc3ccc(N4CCCCC4)nn23)cc1OCC,7,86*,5,-2,7,0,109*,0.41,10
COc1ccccc1CCNC(=O)c1ccccc1SCC(=O)N1CCCC1,8,.,.,4,11,16,.,.,.
Cc1cc(C)c(C(=O)NC2CCCc3c2cnn3-c2cccc(C)c2C)o1 (stereo not given),9,81*,4,1,-1,38,105*,-0.22,7
